Published values of several laboratories.
Lines come from different studies, so protocols differ. In brackets after ≈: the same amount, converted by molar mass.
Observed: microbial growth

SMILES	organism	assay	test system	MIC [µg/mL]
Cc1cc(O)cc(Nc2nnc(-c3n[nH]c4ccc(C)cc34)s2)c1	Serratia marcescens		ATCC8100	125 (≈ 370 µM)
Nc1nn2c(-c3ccc(Cl)cc3Cl)cc(-c3ccc(OCc4ccccc4)cc3)nc2c1N=Nc1ccc(F)cc1	Enterobacter cloacae		ATCC23355	15.6 (≈ 26.7 µM)
CO/N=C(\C(=O)N[C@@H]1C(=O)N2C(C(=O)O)=CCS[C@H]12)c1csc(N)n1	Enterobacter cloacae	broth dilution	ATCC13047	2 (≈ 5.22 µM)
COc1ccc(N=Nc2c(N)nn3c(-c4ccc(C)cc4)cc(-c4ccc(OCc5ccccc5)cc4)nc23)cc1	Enterobacter cloacae		ATCC23355	31.3 (≈ 57.9 µM)
C[C@@H](O)[C@H]1C(=O)N2C(C(=O)O)=C(S[C@@H]3CN[C@H](C(=O)N(C)C)C3)[C@H](C)[C@H]12	Enterobacter cloacae	broth dilution	ATCC13047	0.125 (≈ 0.326 µM)
Nc1nn2c(-c3ccco3)cc(-c3ccc(OCc4ccccc4)cc3)nc2c1N=Nc1ccc(F)cc1	Enterobacter cloacae		ATCC23355	15.6 (≈ 30.9 µM)
Cc1ccc2[nH]nc(-c3nnc(Nc4ccc(C)c(C)c4)s3)c2c1	Serratia marcescens		ATCC8100	123 (≈ 366 µM)
C[C@@H](O)[C@H]1C(=O)N2C(C(=O)O)=C(SCCN=CN)C[C@H]12	Enterobacter cloacae	broth dilution	ATCC13047	2 (≈ 6.68 µM)
Cc1ccc2[nH]nc(-c3nnc(Nc4ccc(F)cc4Cl)s3)c2c1	Serratia marcescens		ATCC8100	85.2 (≈ 237 µM)
CCCCCCC#Cc1cncc(-c2nnc(SCc3ccc([N+](=O)[O-])cc3)n2CCCN)c1	Enterobacter cloacae	broth dilution	DSM30054	> 64
Cc1ccc2[nH]nc(-c3nnc(Nc4ccc([N+](=O)[O-])cc4)s3)c2c1	Serratia marcescens		ATCC8100	56.2 (≈ 159 µM)
CCCCCCC#Cc1cncc(-c2nnc(SCc3cc([N+](=O)[O-])cc([N+](=O)[O-])c3)n2CCCN)c1	Enterobacter cloacae	broth dilution	DSM30054	> 64
Cc1ccc2[nH]nc(-c3nnc(Nc4ccc(F)cc4)s3)c2c1	Serratia marcescens		ATCC8100	56.9 (≈ 175 µM)
Cc1ccc(N=Nc2c(N)nn3c(-c4ccc(Cl)cc4Cl)cc(-c4ccc(OCc5ccccc5)cc4)nc23)cc1	Enterobacter cloacae		ATCC23355	31.3 (≈ 54 µM)
CC1(C)S[C@@H]2[C@H](NC(=O)[C@H](N)c3ccc(O)cc3)C(=O)N2[C@H]1C(=O)O	Enterobacter cloacae	broth dilution	ATCC13047	> 64
CCCCCCC#Cc1cncc(-c2nnc(SCc3cc([N+](=O)[O-])cc([N+](=O)[O-])c3)n2CCOC2OC(CN)C(O)C2O)c1 (stereo not shown)	Enterobacter cloacae	broth dilution	DSM30054	64 (≈ 99.7 µM)
